{"data": "Assay results from different studies", "target": "MAP kinase-interacting serine/threonine-protein kinase 2 (MKNK2, Homo sapiens, UniProt Q9HBH9)", "note": "Protocols differ between the studies behind these lines."}
{"SMILES": "CO[C@@H]1[C@H](N(C)C(=O)c2ccccc2)C[C@H]2O[C@]1(C)n1c3ccccc3c3c4c(c5c6ccccc6n2c5c31)C(=O)NC4", "observed": "enzyme activity", "action": "inhibitor", "concentration": "1 µM", "quantity": "inhibition", "result": "30%"}
{"SMILES": "CN1CCN(C(=O)c2ccc(NC(=O)Nc3ccc(N(C)c4ccnc(Nc5ccc(CS(C)(=O)=O)cc5)n4)cc3)cc2)CC1", "observed": "binding", "technique": "competition with immobilised ligand", "concentration": "1 µM", "quantity": "remaining binding", "result": "4.2%"}
{"SMILES": "N#Cc1ccc(NC(=O)Nc2ccccc2)cc1", "observed": "cell-free assay", "technique": "competition with immobilised ligand", "concentration": "25 µM", "quantity": "remaining binding", "result": "46%"}
{"SMILES": "COc1ccc2oc(-c3ccc4nc(N)oc4c3)c/c(=N\\c3ccccc3NC(=O)CCN)c2c1", "observed": "binding", "concentration": "1 µM", "quantity": "remaining binding", "result": "93%"}
{"SMILES": "Cc1ccc(NC(=O)c2ccnc(C(F)(F)F)c2)cc1-c1cc(OCCO)nc(N2CCOCC2)c1", "observed": "binding", "technique": "competition with immobilised ligand", "concentration": "1 µM", "quantity": "remaining binding", "result": "79%"}
{"SMILES": "C1=C/COCc2cc(ccc2OCCN2CCCC2)Nc2nccc(n2)-c2cccc(c2)COC/1", "observed": "binding", "concentration": "0.1 µM", "quantity": "remaining binding", "result": "59%"}
{"SMILES": "C=CC(=O)N1CCC([C@@H]2CCNc3c(C(N)=O)c(-c4ccc(Oc5ccccc5)cc4)nn32)CC1", "observed": "enzyme activity", "action": "inhibitor", "concentration": "1 µM", "quantity": "inhibition", "result": "22%"}
{"SMILES": "CCCCC(=O)Nc1ccc(-c2ccc3ncn(CCC)c(=O)c3c2)cn1", "observed": "binding", "technique": "competition with immobilised ligand", "concentration": "0.5 µM", "quantity": "remaining binding", "result": "100%"}
{"SMILES": "CC(C)S(=O)(=O)c1ccc2nccc(Nc3ccc4sc(C5CCCC5)nc4c3)c2c1", "observed": "enzyme activity", "action": "inhibitor", "concentration": "1 µM", "quantity": "activity vs control", "result": "101%"}
